# Compound activity (PubChem)
# This is a sample that favours compounds with a hit; in the whole collection about 3.1% have one here.
# pPAFAH inh: pPAFAH enzyme inhibitors, primary screen, biochemical, fluorescence polarization, human | Platelet-activating factor acetylhydrolase (Homo sapiens), Q13093 | recombinant pPAFAH, FP-rhodamine probe fluorescence polarization | inhibition, % at 3.39 µM | 330,000 compounds, 1.5% hits;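 active = inhibition above the mean inhibition across the screen plus 3 SD, cut at about 25% in these data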;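 note: inhibitors block binding of the rhodamine activity-based probe so polarization drops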
# PAFAH1B3 inh: PAFAH1B3 enzyme inhibitors, primary screen, biochemical, fluorescence polarization, human; recombinant PAFAH1B3, FP-rhodamine probe; inhibition, % at 3.39 µM; 340,000 compounds, 0.28% hits;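 active = inhibition above the screen-wide average of all tested compounds plus 3 SD, cut at about 25% in these data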
# PAFAH2 inh: PAFAH2 enzyme inhibitors, primary screen, biochemical, fluorescence polarization, human. recombinant PAFAH2, FP-rhodamine activity probe. inhibition, % at 3.39 µM. 340,000 compounds, 0.99% hits. AID 492956, 2010;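 active = inhibition above the mean over all tested compounds plus 3 SD, cut at about 30% in these data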;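 note: inhibitors block probe labeling of enzyme so polarization drops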
# Apaf1 inhib: inhibitors of human Apaf-1 apoptosome, primary screen, biochemical, DEVD-Rh110 fluorescence, uHTS | 330,000 compounds, 0.71% hits | inhibition, % at 20 µM | Apoptotic protease-activating factor 1 (Homo sapiens), O14727 | reconstituted apoptosome caspase-3 activity; active = inhibition of at least 40% at 20 µM
# Target sequence (O14727 whole entry, looked up): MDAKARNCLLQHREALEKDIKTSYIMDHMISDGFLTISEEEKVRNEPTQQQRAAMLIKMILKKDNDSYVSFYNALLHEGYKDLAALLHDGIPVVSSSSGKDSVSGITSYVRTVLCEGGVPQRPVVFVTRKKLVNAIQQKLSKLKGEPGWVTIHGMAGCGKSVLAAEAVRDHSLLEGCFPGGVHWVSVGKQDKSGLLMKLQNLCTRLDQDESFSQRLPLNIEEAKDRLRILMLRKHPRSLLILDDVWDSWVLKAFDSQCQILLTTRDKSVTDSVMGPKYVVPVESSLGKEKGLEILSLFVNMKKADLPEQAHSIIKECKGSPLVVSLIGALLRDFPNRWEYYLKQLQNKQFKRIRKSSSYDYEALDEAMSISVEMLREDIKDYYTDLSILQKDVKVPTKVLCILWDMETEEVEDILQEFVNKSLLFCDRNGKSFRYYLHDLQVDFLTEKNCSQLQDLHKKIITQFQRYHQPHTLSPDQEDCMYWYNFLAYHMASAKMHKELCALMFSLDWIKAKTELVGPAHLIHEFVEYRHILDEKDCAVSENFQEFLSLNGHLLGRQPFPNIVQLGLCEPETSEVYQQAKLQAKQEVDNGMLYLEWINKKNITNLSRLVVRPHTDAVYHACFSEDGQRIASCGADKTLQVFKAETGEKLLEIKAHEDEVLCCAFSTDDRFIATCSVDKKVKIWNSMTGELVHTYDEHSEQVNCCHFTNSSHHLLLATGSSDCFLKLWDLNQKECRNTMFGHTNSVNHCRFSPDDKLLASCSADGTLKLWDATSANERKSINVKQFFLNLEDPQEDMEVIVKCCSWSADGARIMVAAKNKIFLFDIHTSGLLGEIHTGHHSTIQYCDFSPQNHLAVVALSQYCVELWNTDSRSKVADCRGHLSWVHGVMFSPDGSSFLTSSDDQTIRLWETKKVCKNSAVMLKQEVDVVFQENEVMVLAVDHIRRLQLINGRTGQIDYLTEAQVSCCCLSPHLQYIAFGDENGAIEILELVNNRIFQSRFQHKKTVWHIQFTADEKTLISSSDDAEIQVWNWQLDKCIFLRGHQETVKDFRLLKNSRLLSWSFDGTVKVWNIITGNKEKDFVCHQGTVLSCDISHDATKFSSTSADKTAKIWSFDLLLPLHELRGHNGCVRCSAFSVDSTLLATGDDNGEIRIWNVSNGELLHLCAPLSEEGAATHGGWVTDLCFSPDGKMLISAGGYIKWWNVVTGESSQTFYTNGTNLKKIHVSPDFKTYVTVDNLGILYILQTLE
#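 Assay system – apoptosome proteins · Medium – Hepes buffer, pH 7.5 · Also added – cytochrome c with DEVD-Rh110 · Timing – 30 min compound preincubation, 50 min activation, room temperature · Detection – Rh110 fluorescence, excitation 480 nm, emission 540 nm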
# PAFAH1B2 FP inh: PAFAH1B2 enzyme inhibitors, primary screen, biochemical, fluorescence polarization, human. Platelet-activating factor acetylhydrolase IB subunit alpha2 (Homo sapiens), P68402. recombinant PAFAH1B2, FP-rhodamine activity probe. inhibition, % at 3.39 µM. 340,000 compounds, 1.2% hits. AID 492953, 2010;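 active = inhibition above the mean of all tested compounds plus 3 SD, cut at about 24% in these data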
# pPAFAH confirm: pPAFAH (PLA2G7) enzyme inhibitors, confirmation, biochemical, fluorescence polarization, human; shares compounds with pPAFAH inh; recombinant pPAFAH, FP-Rh probe fluorescence polarization; inhibition, % at 3.39 µM; 2,300 compounds, 72% hits; AID 463230, 2010;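 active = mean inhibition of the triplicate above the hit cutoff set for the earlier primary screen, cut at about 25% in these data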
# Apaf-1 inh conf2: Apaf-1 inhibitors, single-dose retest, confirmation, biochemical, fluorescence, DEVD-Rh110, 20 µM; shares compounds with Apaf1 inhib; reconstituted apoptosome, caspase-3 DEVD-Rh110 fluorescence; inhibition, % at 20 µM; 1,800 compounds, 25% hits; AID 504614, 2011;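 active = mean inhibition of at least 40% at 20 µM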
# Rh110 interf inh: Rh110 fluorescence interference by putative Apaf-1 inhibitors, confirmation, artefact control for Apaf-1 inhibitor project, biochemical, 20 µM; quenched caspase reaction; activation (fluorescence interference), % at 20 µM; 1,800 tested, under 10 active; shares compounds with Apaf1 inhib; AID 504615, 2011;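 active = signal rise of 40% or more at 20 µM, treated as a fluorescence artifact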
# Fluor interf inh: fluorescence interference of Apaf-1 inhibitor hits, dose response, artefact control for Apaf-1 inhibitor project. shares compounds with Apaf1 inhib. fluorescence interference counterscreen, Apaf-1 assay format. IC50, µM. 460 tested, under 10 active. AID 588538, 2011; call rule not given here
# Numbers stand for hits; . = inactive; / = no result given.
SMILES,pPAFAH inh,PAFAH1B3 inh,PAFAH2 inh,Apaf1 inhib,PAFAH1B2 FP inh,pPAFAH confirm,Apaf-1 inh conf2,Rh110 interf inh,others
COc1ccc(/C=N\NC(=O)c2ccc(=O)[nH]n2)cc1O,.,.,.,.,.,/,/,/,
Oc1ccc(/C=N/Nc2cc(N3CCCC3)nc(N3CCCC3)n2)cc1O,55.8,.,.,59.7,.,28.3,88.8,.,Fluor interf inh=.
O=C(NCCc1ccccc1)c1ccc2nc(-c3ccco3)c(-c3ccco3)nc2c1,60.4,.,.,45.8,.,36.7,.,.,
COc1cc(CCc2ccccc2)c(C(=O)O)c(O)c1C/C=C(/C)CCC=C(C)C,71.6,.,.,43.3,.,58.7,.,.,
Oc1c(Br)cc(Br)cc1CNc1cccc2cccnc12,60.6,28.0,.,92.1,.,.,59.1,.,Fluor interf inh=.
O=C(CNC(=O)c1nc[nH]c1C(=O)NCc1ccccc1)OCc1ccccc1,35,.,.,.,.,.,/,/,
O=C(O)CCNc1cc(N2CCN(C(=O)c3ccco3)CC2)c2noc3c2c1C(=O)c1ccccc1-3,74.3,.,.,81.3,.,45.4,73.0,.,Fluor interf inh=13.2
O=C(CC1Nc2cccc3cccc(c23)NC1=O)Nc1ccc(F)cc1 (stereo not drawn),59.6,.,.,95.6,.,.,.,.,
O=C(O)c1cc(O)c2c(c1)C(=O)c1cccc(O)c1C2=O,36,.,34,.,.,.,/,/,
N/C(Cc1cccc2ccccc12)=N\OC(=O)c1cccs1,.,.,.,.,.,/,/,/,
CCN(C[C@H]1N[C@@](Cc2ccccc2)(C(=O)OC)[C@H]2C(=O)N(C)C(=O)[C@@H]12)S(=O)(=O)c1ccc(-c2ccccc2)cc1,.,.,.,.,.,/,/,/,
O=C(NC1CCCC1)c1ccc2nc(-c3ccco3)c(-c3ccco3)nc2c1,67.6,.,38.0,44.5,.,33.6,.,.,
Nc1ncnc2c1ncn2[C@@H]1O[C@H](CNC(=O)[C@@H](N)Cc2ccc(C(F)(F)F)cc2)[C@@H](O)[C@H]1O,.,.,.,.,.,/,/,/,
Cc1c(NS(=O)(=O)c2cc(C(=O)NCCN(C)C)ccc2Cl)c(=O)n(-c2ccccc2)n1C,51.5,.,.,.,.,.,/,/,
Cc1c(C(=O)N2CCCCC2CCN2CCCC2=O)oc2c(F)cccc12 (stereo not drawn),.,.,.,.,.,/,/,/,
Cc1cc(C(=O)NC2CCCN(Cc3ccccc3F)C2)n[nH]1 (stereo not drawn),.,.,.,.,.,/,/,/,
O=C(NCCO)c1ccc2nc(-c3ccco3)c(-c3ccco3)nc2c1,39.3,40.5,31.1,77.6,.,.,.,.,
CCOc1ccc([C@@H]2CC=C(C(=O)O)[C@H](c3cccc(Cl)c3)N2S(=O)(=O)c2ccc(C)cc2)cc1,.,.,.,.,.,/,/,/,
COc1ccc(NC(=O)CSc2nc3nc(C)cc(C)c3c(=O)[nH]2)cc1,69,.,.,.,.,.,/,/,
CC(=O)Nc1cccc(NC(=O)COC(=O)C2CC3CCCC(C2)C3=O)c1 (stereo not drawn),.,.,.,.,.,/,/,/,
CC(C)CC(C(=O)NC(C)(C)C)N(Cc1ccccc1Cl)C(=O)c1snc(C(N)=O)c1N (stereo not drawn),/,.,.,.,.,/,/,/,
CS(=O)(=O)c1ccc(CNC(=O)C2(C(F)(F)F)C/C(=C\Cc3ccccc3)CCCO2)cc1 (stereo not drawn),.,.,.,.,.,/,/,/,
C/C(=N\NC(=O)c1cc2ccccc2cc1O)c1ccccn1,48,.,.,.,.,.,/,/,
COC(=O)c1ccc(NC(=O)C2CCN(C(=O)Nc3ccccc3)CC2)cc1,.,.,.,.,.,/,/,/,
Oc1c(Br)cc(C=Nc2ccc3nc(-c4ccccc4)[nH]c3c2)c(O)c1Br,43.8,/,/,64.9,/,34.8,.,.,
CCOc1ccc(C(=O)C(C)OC(=O)Cn2[nH]c(=O)c3ccccc3c2=O)cc1 (stereo not drawn),.,.,.,.,.,/,/,/,
